The source made the active and inactive calls.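 Rule for the calls, unless noted: active = NADPH fluorescence slope more negative than the mean of all samples by about 3 SD, 99.7% confidence; inactive = the rest.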

The nature of experiment [1]: inhibitors of TNFa-induced NFkB p65 translocation, primary screen, imaging, HUVEC, MLSMR starter and 10KST1 sets (AID 438;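 active = inhibition above 20% together with a positive visual image hit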;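 note: compound added about 3h40 before a 20 min TNFalpha stimulation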;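 for inhibition: signal is the nuclear over cytoplasmic p65 intensity ratio per well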). Particulars: HUVEC TNFa-induced p65 nuclear translocation; cell count: measured here: nuclei count (cytotoxicity indicator), at 2.08 µM; inhibition: at 2 µM, stronger effect = higher value, 0% TNFa-plus-vehicle, 100% no-TNFa wells.
The nature of experiment [2]: endothelial E-selectin expression blockers – imaging, HUVEC, immunofluorescence, MLSMR starter and 10KST1 sets, primary screen (AID 487;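 active = visually confirmed hit in the image check and inhibition above 20%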;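 for inhibition: signal is fraction of cell area covered by stained E-selectin grains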;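 for nuclei count: 100% = median nuclei count of all wells on the same plate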). To be noted: HUVEC TNFalpha-induced E-selectin immunofluorescence imaging, at 2 µM; inhibition: stronger effect = higher value; nuclei count: measured here: cell number, toxicity.
Experiment [3] is described as follows: Primary imaging screen for DUSP6 inhibitors that restore phospho-Erk in transfected HeLa cells, chemical complementation (AID 609;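 active = compounds giving at least 50% inhibition in the cell-based MKP-3 phosphatase rescue imaging test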;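 for inhibition: phospho-Erk level distribution per well compared with pooled transfected vehicle control wells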). To be noted: HeLa MKP-3 transfected, phospho-Erk imaging KS statistic, at 10 µM, cells stimulated with TPA for 15 min.
Experiment [4] has as its target Dual specificity protein phosphatase 6 (Homo sapiens) (UniProt Q16828). Described as above. To be noted: HeLa MKP-3 transfected, phospho-Erk imaging KS statistic; at 10 µM; stronger effect = higher value; cells stimulated with TPA for 15 min.
Experiment [5] has as its target Voltage-gated potassium channel subunit beta-2 (Rattus norvegicus) (UniProt P62483). Description: inhibitors of rat Kvbeta2 reductase activity – biochemical, NADPH fluorescence, primary screen (AID 622;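 active = fluorescence slope higher than the sample average by over 3 SD, cut at about -0.22 in these data, passing the limit was not always enough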;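 note: slope of raw intensity against log time taken from 70 to 1610 s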). Particulars: recombinant KvBeta, 4-cyanobenzaldehyde reduction, at 10 µM, stronger effect = higher value.
Experiment [6] has the same target. Nature of the experiment: enhancers of rat Kvbeta2 NADPH turnover – biochemical, NADPH fluorescence, primary screen (AID 623).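 Note: fluorescence intensity change per second fitted from 20 to 320 s.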 Particulars: Recombinant KvBeta, NADPH fluorescence decrease slope, 10 min; at 10 µM; stronger effect = lower value.
Experiment [7] addresses Alpha-2C adrenergic receptor (Homo sapiens) (UniProt P18825). Description: compounds altering alpha2C-coupled GIRK flux – cell-based, HEK293 alpha2C/GIRK1/2, thallium flux, primary screen (AID 624;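 active = fluorescence slope after compound addition differing from the mean of all screened samples at 99.7% confidence, in either direction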;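 note: slope of fluorescence ratio to pre-addition baseline per second over 15 to 24 s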). Particulars: thallium flux BTC fluorescence, at 10 µM, actives lie on both sides.
The nature of experiment [8]: inhibitors of larval lipid processing in zebrafish, primary screen, whole organism, PED6 fluorescence, gall bladder and intestine (AID 686;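 active = a full or partial loss of lipid-probe fluorescence in the fish gall bladder, intestine or both, judged by eye; inactive = no fluorescence loss, or compound toxic to the fish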;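 note: larvae 5 to 7 days old with five fish per well; signal comes from phospholipase A2 cleavage of quenched PED6 carried via bile; overnight exposure to compound and PED6 before scoring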). Particulars: Zebrafish larvae PED6 lipid processing, fluorescence scoring; screened at 20 µM (by protocol). In a few lines:
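Test system – live zebrafish larvae aged 5-7 days, whole organism · Buffer or medium – E3 fish medium · Reagent – quenched phospholipase substrate PED6, 100 nM final, ingested by larvae · Doses – 20 µM single dose · Incubation – overnight compound and PED6 incubation · Technique – visual fluorescence microscopy scoring of gall bladder, gut · Read-out basis – visual per-well fluorescence inhibition score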

Experiment [9] in a line: loss of swimming-algae plug formation – whole organism, Chlamydomonas reinhardtii, WT vs cilia-less mutant, absorbance, 96-well, primary screen (AID 463189;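 active = inhibition at or above 50% relative to wild type and mutant plate controls; inactive = inhibition below 50%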;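 note: 0% = wild type cc124 cells in DMSO and 100% = ciliumless bld1 mutant cells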). To be noted: Chlamydomonas reinhardtii gravitaxis, OD600 absorbance, 2 days; at 10 µM; stronger effect = higher value.
Setting [10] is: measured here: cell density z-score.
[11] abbreviates: measured here: nuclear c-Myc green intensity z-score.
The mark [12] stands for this setting: measured here: nuclear pErk red intensity z-score, stronger effect = higher value.

Sequence of Voltage-gated potassium channel subunit beta-2 (Rattus norvegicus) (P62483 whole entry, looked up): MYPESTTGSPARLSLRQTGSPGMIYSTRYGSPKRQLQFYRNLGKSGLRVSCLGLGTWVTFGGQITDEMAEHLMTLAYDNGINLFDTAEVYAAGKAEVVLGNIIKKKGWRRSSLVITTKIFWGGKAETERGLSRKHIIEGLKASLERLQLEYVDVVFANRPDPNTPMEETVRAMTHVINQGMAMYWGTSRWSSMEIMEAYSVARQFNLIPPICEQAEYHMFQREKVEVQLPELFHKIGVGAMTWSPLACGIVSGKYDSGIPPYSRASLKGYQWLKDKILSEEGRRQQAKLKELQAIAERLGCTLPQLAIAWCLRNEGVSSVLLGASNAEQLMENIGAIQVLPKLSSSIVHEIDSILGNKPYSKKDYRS
Sequence of Alpha-2C adrenergic receptor (Homo sapiens) (P18825 whole entry, looked up): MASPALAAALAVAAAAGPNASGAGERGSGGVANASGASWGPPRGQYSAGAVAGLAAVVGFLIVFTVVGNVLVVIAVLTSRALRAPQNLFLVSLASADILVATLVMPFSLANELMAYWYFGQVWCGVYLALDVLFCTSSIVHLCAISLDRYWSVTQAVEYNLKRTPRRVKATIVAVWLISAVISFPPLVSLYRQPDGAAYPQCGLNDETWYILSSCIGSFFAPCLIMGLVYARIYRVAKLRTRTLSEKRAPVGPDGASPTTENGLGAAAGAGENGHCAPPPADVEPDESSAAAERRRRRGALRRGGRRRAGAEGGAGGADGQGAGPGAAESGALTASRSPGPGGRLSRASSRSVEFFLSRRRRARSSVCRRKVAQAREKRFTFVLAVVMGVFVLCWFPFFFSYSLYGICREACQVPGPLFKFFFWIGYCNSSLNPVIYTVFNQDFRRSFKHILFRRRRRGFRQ
Sequence of Dual specificity protein phosphatase 6 (Homo sapiens) (Q16828 whole entry, looked up): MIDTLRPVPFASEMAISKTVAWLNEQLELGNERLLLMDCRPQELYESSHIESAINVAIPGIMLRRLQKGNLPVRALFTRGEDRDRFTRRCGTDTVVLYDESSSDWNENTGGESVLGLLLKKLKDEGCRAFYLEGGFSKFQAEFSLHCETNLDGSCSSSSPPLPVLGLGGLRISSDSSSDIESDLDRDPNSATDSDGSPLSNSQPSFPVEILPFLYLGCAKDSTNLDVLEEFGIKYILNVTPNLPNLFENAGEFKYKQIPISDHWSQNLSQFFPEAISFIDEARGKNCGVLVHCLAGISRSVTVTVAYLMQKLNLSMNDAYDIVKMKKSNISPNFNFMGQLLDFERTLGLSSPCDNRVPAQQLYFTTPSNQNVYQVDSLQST

One may read the inhibition as the change of the read-out against control, counted positive when it falls. In the case of `CCc1ccc2c(c1)C(C)=CC(C)(C)N2`, the cell count in [1] worked out at 622. Further, the inhibition is -14.1% (inactive) in experiment [1], -3.3% (inactive) in [2], -13.3% (inactive) in experiment [4] and 5.82% (inactive) in experiment [9]. The molecule further yielded a nuclei count in experiment [2] of 176%. The z-score was -1.35 in experiment [3] (setting [10]), -0.276 in experiment [3] (setting [11]) and 0.835 in experiment [3] (setting [12]). For the same molecule, the fluorescence slope in [5] was -0.431 (inactive). Besides, the NADPH fluorescence slope in experiment [6] is -6.9e-05 (inactive). The slope in experiment [7] was 0.00542 (inactive). The outcome in experiment [8] was inactive.
`Fc1ccc(OCCOCCNCC2CCCO2)cc1` (stereo unspecified): the cell count in [1] was found to be 369. The inhibition is 0.4% (inactive) in [1], -35.4% (inactive) in experiment [2], 15.1% (inactive) in experiment [4] and 43.6% (inactive) in experiment [9]. The molecule also registered a nuclei count in experiment [2] of 84.5%. Besides, the z-score in experiment [3] (setting [10]) came to 0.189; in [3] (setting [11]), 0.788; in experiment [3] (setting [12]), 0.463. The fluorescence slope in experiment [5] was -0.557 (inactive). For the same molecule, in experiment [6], the NADPH fluorescence slope was -4.4e-05 (inactive). Moreover, in [7], the slope was 0.00452 (inactive). Further, in experiment [8], the outcome was inactive.
Regarding `OCCN(CCO)c1ncnc2c1sc1nc(N3CCOCC3)c3c(c12)CCCC3`, the cell count in [1] stood at 597. Also, the inhibition in experiment [1] was -26.4% (inactive); in experiment [2] it was -62.2% (inactive); in experiment [4] it was 7.73% (inactive); in experiment [9], -3.05% (inactive). The nuclei count in experiment [2] amounted to 167%. The z-score in experiment [3] (setting [10]) was 0.421; in [3] (setting [11]) it was -0.458; in experiment [3] (setting [12]), -0.129. Moreover, the fluorescence slope in [5] is -0.275 (inactive). Further, the NADPH fluorescence slope in [6] is 1.3e-05 (inactive). Besides, the slope in experiment [7] was 0.00534 (inactive). Further, in experiment [8], the outcome was inactive.
As to `C/C(CC1(O)C(=O)N(Cc2ccccc2)c2ccccc21)=N\O` (stereo unspecified), the cell count in experiment [1] worked out at 645. Besides, the inhibition in [1] is -11.4% (inactive); in experiment [2], -28.2% (inactive); in experiment [4], -7.79% (inactive); in experiment [9], -6.97% (inactive). Further, the nuclei count in [2] is 182%. Moreover, the z-score in experiment [3] (setting [10]) was -1.05; in experiment [3] (setting [11]) it was -1.05; in experiment [3] (setting [12]), 1.51. In addition, in experiment [5], the fluorescence slope was -0.464 (inactive). Besides, the NADPH fluorescence slope in [6] was -0.000206 (inactive). Moreover, the slope in experiment [7] was 0.0275 (active). In addition, in experiment [8], the outcome was inactive.
Turning to `O=c1c(-c2ccc3c(c2)OCCO3)c(C(F)(F)F)oc2cc(O)cc(O)c12`, the cell count in experiment [1] is 534. Also, the inhibition in [1] is -10.2% (inactive); in experiment [2], -138% (inactive); in experiment [4], 1.9e-07% (inactive); in experiment [9], 29.9% (inactive). Moreover, the nuclei count in [2] amounted to 131%. For the same molecule, the z-score was 1.65 in [3] (setting [10]), -1.41 in experiment [3] (setting [11]) and -0.0254 in experiment [3] (setting [12]). For the same molecule, in experiment [5], the fluorescence slope was -0.533 (inactive). The NADPH fluorescence slope in experiment [6] is -4e-05 (inactive). Also, in experiment [7], the slope is 0.00864 (inactive). Besides, in [8], the molecule was classed as inactive.
For `CC(=O)c1cc2c(=O)c3ccccc3oc2nc1C`, in experiment [1], the cell count is 564. For the same molecule, the inhibition in experiment [1] is -7.4% (inactive); in [2] it was 19.7% (inactive); in experiment [4], 26.5% (inactive); in experiment [9], 46.5% (inactive). In experiment [2], this molecule registered a nuclei count of 151%. For the same molecule, the z-score in experiment [3] (setting [10]) was 0.231; in experiment [3] (setting [11]), 1.31; in experiment [3] (setting [12]), -0.249. In addition, the fluorescence slope in experiment [5] is -0.525 (inactive). Further, the NADPH fluorescence slope in experiment [6] was -4.9e-05 (inactive). Also, in [7], the slope was 0.00444 (inactive). For the same molecule, the molecule was called inactive in [8].
For `CC(=O)N1CCN(c2nc(CC(C)C)c3c(c2C#N)CCC3)CC1`, in experiment [1], the cell count stood at 524. In addition, the inhibition in [1] is 0.5% (inactive); in experiment [2] it was -100% (inactive); in experiment [4] it was 5.26% (inactive); in experiment [9] it was -18% (inactive). This molecule registered a nuclei count in experiment [2] of 145%. The z-score in experiment [3] (setting [10]) was -0.27; in [3] (setting [11]), -0.142; in [3] (setting [12]), -0.203. Moreover, the fluorescence slope in experiment [5] is -0.477 (inactive). In experiment [6], the NADPH fluorescence slope is -4.8e-05 (inactive). The slope in experiment [7] is 0.00485 (inactive). For the same molecule, in experiment [8], the call was inactive.

The values above are taken from PubChem BioAssay.
